High-throughput results as filed in PubChem.
CHO parental Ca: ATP-evoked calcium signal inhibitors, parental CHO, primary screen, counter-screen for OX1R antagonist project, cell-based, fluorescence, Fluo-8 calcium dye. parental CHO-K1, ATP-induced calcium, Fluo-8 fluorescence. inhibition, % at 5.6 µM. 330,000 compounds, 0.63% hits. AID 463079, 2010;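 active = inhibition above that plate's mean sample inhibition plus 3 SD, cut at about 26% in these data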;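 also: 0% = ATP-challenged DMSO wells and 100% = DMSO wells without ATP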
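Test system: untransfected parental CHO cell line; also added: ATP stimulus; dosing: 5.6 µM, single dose; signal: calcium-sensitive Fluo-8 fluorescence; measure: percent inhibition of ATP-evoked calcium rise, normalized to controls; benchmarks: low control ATP plus DMSO, high control DMSO only; replication: one well per compound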
OX1R antag-1: antagonists of human orexin 1 receptor (OX1R) | OX1R-expressing cells, FRET antagonist read-out | inhibition, % at 6.6 µM | 330,000 compounds, 1.8% hits; in the data active = inhibition mostly above about 38%, no sharp cut-off; inactive = mostly below about 40%;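 also: 0% = agonist challenge alone and 100% = reference antagonist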
Target sequence (O43613 whole entry, looked up): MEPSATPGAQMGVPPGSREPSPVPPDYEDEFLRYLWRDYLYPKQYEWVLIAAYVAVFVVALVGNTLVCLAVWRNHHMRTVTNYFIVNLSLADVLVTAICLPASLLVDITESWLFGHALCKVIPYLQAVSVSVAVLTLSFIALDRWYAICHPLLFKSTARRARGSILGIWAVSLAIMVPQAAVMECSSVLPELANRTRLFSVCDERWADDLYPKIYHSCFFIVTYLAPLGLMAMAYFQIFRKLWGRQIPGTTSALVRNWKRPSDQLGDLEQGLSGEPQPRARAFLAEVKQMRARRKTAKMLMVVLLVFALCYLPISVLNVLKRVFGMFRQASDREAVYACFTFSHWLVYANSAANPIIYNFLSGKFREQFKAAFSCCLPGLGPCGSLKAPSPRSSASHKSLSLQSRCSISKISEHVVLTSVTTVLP
OX1R antag-2: OX1R (HCRTR1) antagonists, primary screen, fluorescence, CHO/OX1R cells, Fluo-8 calcium, orexin A; Orexin/Hypocretin receptor type 1 (Homo sapiens), O43613; Fluo-8 calcium fluorescence; inhibition, % at 5 µM; 330,000 compounds, 0.43% hits; AID 434989, 2010;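 active = inhibition above its plate's threshold, mean inhibition of all tested compounds on the plate plus 3 SD, cut at about 37% in these data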;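 also: 0% = orexin A challenge wells and 100% = SB-334867-A antagonist wells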
GPR7 antag: GPR7 receptor antagonists, primary screen, cell-based, fluorescence, single concentration; Neuropeptides B/W receptor type 1 (Homo sapiens), P48145; inhibition, % at 4.4 µM; 290,000 compounds, 1.1% hits; AID 1861, 2009; GPR7-expressing cells, fluorescence antagonist assay; in the data active = inhibition above about 16%, passing the limit was not always enough;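 also: cells stimulated with the agonist NPW; 0% = agonist with vehicle and 100% = vehicle without agonist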
Target sequence (P48145 whole entry, looked up): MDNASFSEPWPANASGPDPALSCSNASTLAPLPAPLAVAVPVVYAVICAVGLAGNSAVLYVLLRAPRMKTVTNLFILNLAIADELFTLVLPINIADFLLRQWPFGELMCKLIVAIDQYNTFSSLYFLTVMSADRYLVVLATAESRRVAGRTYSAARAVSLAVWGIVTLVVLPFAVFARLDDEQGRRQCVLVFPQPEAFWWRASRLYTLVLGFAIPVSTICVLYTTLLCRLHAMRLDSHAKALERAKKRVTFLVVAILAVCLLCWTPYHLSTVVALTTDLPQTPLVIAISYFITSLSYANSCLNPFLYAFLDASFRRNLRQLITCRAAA
TAAR1 antag: human TAAR1 antagonists, primary screen, Fluo-8 calcium fluorescence, CHO RD-HGA16 cells; 360,000 compounds, 1.5% hits; antagonist; inhibition, % at 3 µM;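 active = inhibition above a per-plate cutoff, the mean inhibition of test compounds on that plate plus 3 SD, cut at about 49% in these data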;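 also: 0% = DMSO plus EC80 beta-PEA response and 100% = DMSO alone without agonist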
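Test system: RD-HGA16 CHO cells with stable hTAAR1 and Gα16 / Probe or stimulus: EC80 β-phenethylamine stimulus / Times: seeding 17-24 h prior, 75-min 37 °C, 30-min RT dye loading / Detection: Fluo-8 calcium-sensitive fluorescence / Read-out basis: % inhibition scaled between DMSO and EC80 PEA controls / Repeats: singlicate, one well per test compound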
TAAR1 agonist: human TAAR1 agonists, primary screen, Fluo-8 calcium fluorescence, CHO RD-HGA16 cells. Trace amine-associated receptor 1 (Homo sapiens), Q96RJ0. vehicle wells 0%, saturating PEA agonist 100%. activation, % at 3 µM. 360,000 compounds, 0.99% hits;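 active = activation above the mean activation of all test compounds in the run plus 3 SD, cut at about 38% in these data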
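System: CHO RD-HGA16 cells carrying human TAAR1 plus Gα16; Incubation: 17-24 h seeding, 75 min 37 °C dye, 30 min RT; Measured by: Fluo-8 fluorescence, 5 s baseline then 140 s kinetic read; Control set: DMSO and PEA EC100; Replication: single well for each compound.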
* hit, by the source's call; . = no result shown. Hits are enriched below; roughly 4.6% of the tested compounds scored in any of these assays.

SMILES	CHO parental Ca	OX1R antag-1	OX1R antag-2	GPR7 antag	TAAR1 antag	TAAR1 agonist
CCc1nnc(NC(=O)CSc2nnc(Cc3cc(=O)[nH]c(=O)[nH]3)n2-c2cccc(OC)c2)s1	-1.9	11.8	-10.1	17.1*	14.3	0.1
O=C(Nc1cccc(C(F)(F)F)c1)c1cc(-c2ccc(F)cc2)on1	57.7*	10.5	-18.8	-17.7	8.2	8.4
CCOC(=O)c1ccc(NS(=O)(=O)c2cc(C)ccc2OC)cc1	24.3*	8.9	-19.9	-6.3	4.1	7.4
COc1cc(Nc2ccccc2Cl)c([N+](=O)[O-])nc1[N+](=O)[O-]	-16.0	41.2*	-8.3	-13.1	-23.4	-1.5
O=C1CCCN2N=C(SCC(=O)Nc3cccc(C(F)(F)F)c3)SC2=N1	37.2*	29.4	-14.4	4.1	2.0	25.1
O=C(Oc1cccc(NC2=NS(=O)(=O)c3ccccc32)c1)c1cccnc1	-6.4	11.5	-16.1	-2.7	49.4*	22.6
Cc1ccc(F)cc1CNC(=O)c1cc(COc2ccc3ncccc3c2)on1	32.2*	36.9	36.5	-7.3	41.1	22.8
CC(=O)c1cccc(NC(=O)c2ccc3ccccc3c2)c1	-19.6	8.5	-20.9	-0.9	36.8	20.4
COCCNC(=O)/C(C#N)=C1\N=C(NC(=O)c2ccco2)c2ccccc21	.	.	.	.	-13.8	0.4
Cn1c2c(c(=O)n(C)c1=O)CN(Cc1ccccc1)CN2	.	.	.	.	-15.9	2.7
COc1ccc(C2CC(C)(c3ccc(OC)cc3OC)Nc3ccccc3N2)c(OC)c1 (stereo not given)	71.5*	40.5	38.0*	13.0	-3.7	0.3
COc1cc(SC)ccc1C(=O)Nc1ccc2c(c1)CCC2	-7.0	12.1	-15.5	6.3	-10.3	1.3
Cc1cc(NC(=O)Nc2ccc(Cl)c(Cl)c2)no1	82.5*	28.8	41.4	.	3.3	16.5
O=C(Nc1ccc(OCc2ccccc2)cc1)Nc1cccnc1	2.8	9.9	-14.8	12.1	14.1	4.3
O=C(COC(=O)c1ccc([N+](=O)[O-])o1)NCCc1ccccc1	-5.0	31.5*	6.4	.	-7.4	17.2
O=C(/C=C/c1ccccc1)N1CCC(c2ccccc2)C1 (stereo not given)	-10.3	4.3	-18.2	-2.2	-0.1	-0.6
COc1ccc(NC(=O)Cc2ccc(-c3ccccc3)cc2)cn1	69.3*	18.5	10.2	21.8	5.1	1.0
C[C@H](O)[C@@H]1C(=O)N2CCc3c([nH]c4ccccc34)[C@@H]2C[C@@H]1N(C)C(=O)Nc1ccc(Br)cc1	.	.	.	.	8.0	3.2
O=C(Nc1nccs1)c1ccc(-c2ccccc2Cl)o1	-36.0	59.1*	8.3	-15.4	-11.8	-2.7
Cc1nc(C)c(-c2ccn(S(=O)(=O)c3ccc(Cl)cc3)n2)o1	-8.2	3.2	-22.6	19.4*	-5.5	1.4
Cc1nnc(SCC(=O)N2CCN(C(=O)c3ccco3)CC2)n1-c1ccccc1	0.5	13.2	-1.8	1.8	-0.6	-0.3
C[C@H](CO)N1C[C@H](C)[C@H](CN(C)C(=O)Nc2ccc(N3CCCCC3)cc2)OCc2cnnn2CCCC1=O	.	.	.	.	-10.1	5.2
CCOC(=O)N1CCN(C(=O)CCc2ccc(S(=O)(=O)NC(C)(C)C)cc2)CC1	.	.	.	11.1	-13.8	-0.1
O=C(/C=C/c1ccccc1)NC(=S)NNC(=O)c1ccco1	9.5	23.2	4.1	-9.7	23.6	43.0*
c1ccc(-c2ccccc2OCCOCCN2CCc3ccccc3C2)cc1	-22.6	17.9	-23.0	15.8*	13.8	15.4
SMILES	CHO parental Ca	OX1R antag-1	OX1R antag-2	GPR7 antag	TAAR1 antag	TAAR1 agonist
CC(=O)c1cccc(NC(=O)Nc2ccccc2)c1	1.5	3.9	-25.1	20.5	17.3	27.6
O=C(Nc1ccccc1)Nc1ccccc1Br	13.6	26.1	-11.5	-1.4	6.8	-1.4
COCCN(Cc1ccc(C)cc1)C(=O)[C@H]1O[C@@H](n2cnc(C(N)=O)n2)[C@H](O)[C@@H]1O	.	.	.	.	-27.7	4.0
CC(C)COC(=O)N1CCCCC1c1cc(C(=O)N2CCOCC2)no1 (stereo not given)	.	.	.	.	-19.6	3.9
CON(c1nc(N(C)C)nc(N(C)C)n1)S(=O)(=O)c1ccccc1Cl	-6.2	30.9*	1.4	-6.7	-0.9	-2.2
Cc1ccc(-c2cc(C(=O)N3CCN(c4ccccc4O)CC3)c3ccccc3n2)o1	-2.7	8.9	-9.2	-14.3	61.7*	13.9
C[C@]12CC[C@H](O)C[C@@H]1CC[C@@H]1[C@@H]2CC[C@@]2(C)[C@H]1CCC(=O)[C@]21CCCO1	-15.8	14.7	-22.4	.	-19.8	8.4
O=C(Cc1cccs1)Nc1cc(S(=O)(=O)N2CCCCC2)ccc1Cl	-30.7	6.5	-19.2	.	-4.7	9.8
COc1cc(C(=O)NC2CCCCN(C)C2=O)cc(OC)c1OC (stereo not given)	.	.	.	.	-1.1	0.7
CCCCCCC12Cc3cc(OC)c(OC)cc3C(O1)C1=C(O2)C(C)(C)CCC1=O (stereo not given)	.	.	.	.	-10.0	-2.4
C=CCN=C1NC(c2ccc(Cl)cc2)C(C(=O)OC)=C(C)N1C (stereo not given)	.	.	.	.	-11.8	0.3
COc1cc(/C=C/CN2CCC(C(=O)NC(c3ccc(F)cc3)c3ccc4ccccc4n3)CC2)ccc1OC(C)=O (stereo not given)	.	.	.	.	22.5	48.9*
N#C/C(=C\Nc1ccc2c(c1)OCCO2)C(=O)NCc1ccco1	-12.4	8.3	-12.0	-7.9	0.5	-2.2
Cc1coc2c(C)c3oc(=O)c(CC(=O)N[C@@H](CC(C)C)C(=O)O)c(C)c3cc12	10.1	3.3	12.8	-13.2	-2.9	3.3
Cn1c(=NC(=O)CS(=O)(=O)c2ccccc2)sc2ccccc21	-5.9	1.2	-12.9	.	0.8	0.6
COc1cc(OC)cc(-c2c(C#Cc3ccsc3)c3cc(-c4cccc5[nH]cc(C=O)c45)ccc3n2C)c1	6.3	18.7	31.2	.	18.3	2.2
O=c1[nH]c(Sc2ccc([N+](=O)[O-])cc2[N+](=O)[O-])nc2ccccc12	-9.7	68.9	-1.4	.	-32.0	6.1
CN(C)NC1=CC(=[N+]2CCCC2)CC(C)(C)C1	1.2	22.8	-0.9	-1.8	-6.6	0.8
CCNC(=S)N/N=C/c1ccc(OCC(=O)Nc2ccc(OC)cc2)c(OC)c1	-2.6	5.8	-1.9	2.7	51.1*	17.4
Oc1ccc(/C=N\Nc2cc(N3CCOCC3)nc(N3CCOCC3)n2)c(O)c1	-8.0	17.7	-23.8	-1.0	-9.3	8.1
Nc1nc(Sc2ccc([N+](=O)[O-])cc2[N+](=O)[O-])n[nH]1	-5.2	41.7*	-4.1	-6.3	-19.9	3.4
